Activity calls are given as the source filed them. The rule behind the calls is not given here. A value given as a limit tells only on which side of the number the result lay.

The target of test [1] is T1, Adenosine receptor A1 (Rattus norvegicus) (UniProt P25099).
T1 sequence (whole entry): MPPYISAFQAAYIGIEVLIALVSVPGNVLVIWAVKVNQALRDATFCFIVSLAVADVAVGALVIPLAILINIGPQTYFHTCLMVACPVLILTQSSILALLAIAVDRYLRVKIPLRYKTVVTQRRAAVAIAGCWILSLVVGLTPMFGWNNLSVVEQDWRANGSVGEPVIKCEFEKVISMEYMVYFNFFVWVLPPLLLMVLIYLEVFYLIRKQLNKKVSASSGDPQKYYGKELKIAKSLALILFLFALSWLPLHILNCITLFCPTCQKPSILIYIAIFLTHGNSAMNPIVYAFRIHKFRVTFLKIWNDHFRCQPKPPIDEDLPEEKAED
The test is described as follows: Displacement of [3H]R-PIA from Adenosine A1 receptor in rat brain membrane at 100 uM. Type of test: cell membranes.

Test [2] deals with Adenosine receptor A2a (Rattus norvegicus) (UniProt P30543). The test is described as follows: Displacement of [3H]-CGS- 21680 from A2A receptors in rat striatal membranes at 100 uM. Type of test: cell membranes. To be noted: Membrane. The method in brief:
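Rat striatal membranes as A2A receptor source; displacement of specific [3H]CGS 21680 binding. Reported as Ki ± SEM or as % displacement, n = 3-6.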

Test [3] concerns the target T2, Adenosine receptor A3 (Homo sapiens, UniProt P0DMS8).
T2 sequence (P0DMS8 whole entry): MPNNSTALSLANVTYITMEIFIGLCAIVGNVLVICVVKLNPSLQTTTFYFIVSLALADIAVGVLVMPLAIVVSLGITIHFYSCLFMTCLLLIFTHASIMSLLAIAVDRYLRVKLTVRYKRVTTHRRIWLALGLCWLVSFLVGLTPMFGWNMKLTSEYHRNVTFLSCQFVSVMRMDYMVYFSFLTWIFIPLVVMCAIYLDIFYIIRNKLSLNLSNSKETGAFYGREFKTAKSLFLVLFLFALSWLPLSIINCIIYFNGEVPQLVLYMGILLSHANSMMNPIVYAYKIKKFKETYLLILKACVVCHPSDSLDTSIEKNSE
The test can be described thus: Displacement of [125I]AB-MECA from human Adenosine A3 receptor expressed in HEK293 cell membranes. The gist of the method:
(§1)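 Membranes from HEK-293 cells expressing human A3 receptor; specific [125I]AB-MECA binding displaced by test ligands. Reported as Ki ± SEM or as % displacement, n = 3-5.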

In test [4] the target is T3, Adenosine receptor A3 (Homo sapiens) (UniProt P0DMS8).
T3 sequence (whole entry): T2 sequence (P0DMS8 whole entry)
The test is described as follows: Displacement of [125I]AB-MECA from human Adenosine A3 receptor expressed in HEK293 cell membranes at 100 uM. The gist of the method: as §1

The subject of test [5] is HL-60. The test is described as follows: Effect on calcium mobilization in HL-60 cells at the dose of 100 uM concentration; Inactive. It is filed as functional, cell-based. To be noted: Homo sapiens.
In test [6] the target is T4, Adenosine receptor A1 (Rattus norvegicus, UniProt P25099).
T4 sequence (P25099 whole entry): T1 sequence (whole entry)
The test is described as follows: Displacement of [3H]R-PIA binding to Adenosine A1 receptor in rat brain membrane. It is filed as cell membranes.

Test [7] deals with HL-60. The test is described as follows: Effect on calcium mobilization in HL-60 cells at the dose of 100 uM concentration (1 uM UTP). It is filed as functional, Homo sapiens.

Adenosine receptor A2a (Rattus norvegicus), sequence (P30543 whole entry): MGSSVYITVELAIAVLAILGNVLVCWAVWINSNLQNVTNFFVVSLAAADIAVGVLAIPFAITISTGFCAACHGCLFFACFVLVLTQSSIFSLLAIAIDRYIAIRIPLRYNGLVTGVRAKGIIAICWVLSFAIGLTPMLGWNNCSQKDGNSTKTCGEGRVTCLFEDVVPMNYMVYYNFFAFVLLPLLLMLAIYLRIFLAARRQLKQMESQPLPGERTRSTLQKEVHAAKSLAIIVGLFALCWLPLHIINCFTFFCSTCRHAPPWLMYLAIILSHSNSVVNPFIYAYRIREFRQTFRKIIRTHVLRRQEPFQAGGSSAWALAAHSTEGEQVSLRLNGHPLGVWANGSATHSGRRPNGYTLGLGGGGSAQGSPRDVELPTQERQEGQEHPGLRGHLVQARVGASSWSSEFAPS

In the case of `Nc1nc(O)c2ncn([C@H]3[C@H](O)[C@H](O)[C@]4(CO)C[C@H]34)c2n1`, the Displacement in test [1] and in test [2] was below 10% each time. Affinity in test [3] was put at a Ki of 20.5 µM.
Regarding `CCCCn1c(=O)c2c(ncn2[C@H]2[C@H](O)[C@H](O)[C@]3(OP(=O)(O)OP(=O)(O)OP(=O)(O)O)C[C@H]23)n(CCCC)c1=O`, the Displacement in test [4] was below 10%.
In turn, `O=P(O)(OC[C@@]12C[C@@H]1[C@@H](n1cnc3c(O)ncnc31)[C@H](O)[C@@H]2O)OP(=O)(O)OC[C@@]12C[C@@H]1[C@@H](n1cnc3c(O)ncnc31)[C@H](O)[C@@H]2O` returned a Ki in test [3] of 21.6 µM. Further, the outcome in test [5] was inactive.
`CNC(=O)[C@@]12C[C@@H]1[C@@H](n1cnc3c(=O)[nH]cnc31)[C@H](O)[C@@H]2O` came in with a Ki in test [3] of 28.8 µM. That is a double-digit micromolar value.
Turning to `O=P(O)(O)OC[C@@]12C[C@@H]1[C@@H](n1cnc3c(O)ncnc31)[C@H](O)[C@@H]2O`, the outcome in test [5] was inactive.
In the case of `OC[C@@]12C[C@@H]1[C@@H](n1cnc3c(O)ncnc31)[C@H](O)[C@@H]2O`, the Displacement in test [1] and in test [2] was below 10% in each case.
`CCCCn1c(=O)c2c(ncn2[C@H]2[C@H](O)[C@H](O)[C@]3(CO)C[C@H]23)n(CCCC)c1=O` came in with a Displacement in test [2] below 10%. In addition, the inhibition constant (Ki) amounted to 4.35 µM in test [3] and 2.97 µM in test [6].
`Nc1nc(O)c2ncn([C@H]3[C@H](O)[C@H](O)[C@]4(COP(=O)(O)OP(=O)(O)OP(=O)(O)O)C[C@H]34)c2n1` returned a Displacement in test [4] below 10%. For the same molecule, the Activity in test [7] is listed as 53%.
Consider `CNC(=O)[C@@]12C[C@@H]1[C@@H](n1cnc3c(O)ncnc31)[C@H](O)[C@@H]2O`, for which the Displacement in test [1] and in test [2] was below 10% throughout.
In the case of `CCCCn1c(=O)c2c(ncn2[C@H]2[C@H](O)[C@H](O)[C@]3(C(=O)NC)C[C@H]23)n(CCCC)c1=O`, the Displacement in test [2] was below 10%. Moreover, the Ki in test [3] was 1.86 µM; in test [6], 24.4 µM.
